# Source: the M2OR odorant receptor database
# Key:
# Conditions in all cases: stereoisomer not certain
# [1] = molecular target: T1, UniProt Q8VGZ2
# T1 sequence (whole entry): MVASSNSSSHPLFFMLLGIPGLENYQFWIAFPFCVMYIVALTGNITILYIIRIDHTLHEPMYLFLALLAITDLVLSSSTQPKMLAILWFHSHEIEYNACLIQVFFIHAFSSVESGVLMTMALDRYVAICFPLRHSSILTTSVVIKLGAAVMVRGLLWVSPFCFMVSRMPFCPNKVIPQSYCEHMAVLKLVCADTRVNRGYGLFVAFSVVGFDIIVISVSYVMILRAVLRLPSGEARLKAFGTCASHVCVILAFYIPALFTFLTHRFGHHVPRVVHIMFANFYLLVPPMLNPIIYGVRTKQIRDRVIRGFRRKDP
# Outline: (§1)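 Transient luciferase assays in mammalian cell lines were common, though methods varied by source. The values come from published papers and their supplementary material, with extra details from the original authors when needed. Responsive refers to a measured signal the original authors judged statistically different from baseline, and non-responsive (inactive) to the remainder.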
# [2] = molecular target: T2, UniProt Q8VGZ7
# T2 sequence (whole entry): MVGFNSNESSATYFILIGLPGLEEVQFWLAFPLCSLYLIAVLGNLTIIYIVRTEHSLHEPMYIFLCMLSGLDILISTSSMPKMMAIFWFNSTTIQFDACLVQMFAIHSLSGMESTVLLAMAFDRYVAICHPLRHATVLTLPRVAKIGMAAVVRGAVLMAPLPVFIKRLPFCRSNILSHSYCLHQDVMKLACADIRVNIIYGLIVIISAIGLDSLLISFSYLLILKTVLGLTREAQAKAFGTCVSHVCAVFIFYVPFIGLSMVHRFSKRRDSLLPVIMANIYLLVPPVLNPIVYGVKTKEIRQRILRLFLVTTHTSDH
# Outline: as §1
# [3] = molecular target: T3, UniProt Q8VH16
# T3 sequence (whole entry): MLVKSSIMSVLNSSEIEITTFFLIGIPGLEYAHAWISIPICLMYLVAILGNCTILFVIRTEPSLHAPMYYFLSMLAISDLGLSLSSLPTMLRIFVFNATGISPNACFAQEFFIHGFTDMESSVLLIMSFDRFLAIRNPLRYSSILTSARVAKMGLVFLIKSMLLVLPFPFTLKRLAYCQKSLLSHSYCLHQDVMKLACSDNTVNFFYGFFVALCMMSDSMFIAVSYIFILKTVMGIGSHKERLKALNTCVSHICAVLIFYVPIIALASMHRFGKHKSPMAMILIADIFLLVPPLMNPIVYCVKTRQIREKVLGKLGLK
# Outline: as §1
# [4] = molecular target: T4, UniProt Q8VH20
# T4 sequence (whole entry): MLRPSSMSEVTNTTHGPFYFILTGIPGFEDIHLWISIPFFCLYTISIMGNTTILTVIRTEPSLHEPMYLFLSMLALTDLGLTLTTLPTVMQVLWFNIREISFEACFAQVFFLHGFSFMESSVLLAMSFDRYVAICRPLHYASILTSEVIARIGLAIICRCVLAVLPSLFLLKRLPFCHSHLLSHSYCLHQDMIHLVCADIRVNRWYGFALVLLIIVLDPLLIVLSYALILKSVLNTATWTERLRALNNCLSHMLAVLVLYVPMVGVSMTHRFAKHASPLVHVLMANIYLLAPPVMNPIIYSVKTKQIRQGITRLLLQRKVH
# Outline: as §1
# [5] = molecular target: T5, UniProt Q8VH21
# T5 sequence (whole entry): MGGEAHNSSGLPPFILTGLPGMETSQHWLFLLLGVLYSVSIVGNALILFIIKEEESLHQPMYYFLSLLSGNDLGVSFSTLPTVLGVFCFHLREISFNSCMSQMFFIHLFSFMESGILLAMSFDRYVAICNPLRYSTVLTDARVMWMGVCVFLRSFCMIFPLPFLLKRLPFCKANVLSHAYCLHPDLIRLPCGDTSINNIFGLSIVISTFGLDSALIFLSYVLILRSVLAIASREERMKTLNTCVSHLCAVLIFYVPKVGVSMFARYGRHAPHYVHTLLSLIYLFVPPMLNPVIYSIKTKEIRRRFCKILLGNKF
# Outline: as §1
# [6] = molecular target: T6, UniProt Q924H8
# T6 sequence (whole entry): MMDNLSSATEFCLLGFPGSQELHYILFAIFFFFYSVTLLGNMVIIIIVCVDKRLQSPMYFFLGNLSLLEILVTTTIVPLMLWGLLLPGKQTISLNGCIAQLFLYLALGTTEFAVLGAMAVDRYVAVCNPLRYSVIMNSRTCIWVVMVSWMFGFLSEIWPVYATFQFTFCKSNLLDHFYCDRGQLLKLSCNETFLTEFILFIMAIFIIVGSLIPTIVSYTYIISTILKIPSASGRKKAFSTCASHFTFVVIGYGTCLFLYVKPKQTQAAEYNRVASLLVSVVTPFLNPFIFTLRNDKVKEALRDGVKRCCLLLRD
# Outline: as §1
# [7] = molecular target: T7, UniProt Q99NH4
# T7 sequence (whole entry): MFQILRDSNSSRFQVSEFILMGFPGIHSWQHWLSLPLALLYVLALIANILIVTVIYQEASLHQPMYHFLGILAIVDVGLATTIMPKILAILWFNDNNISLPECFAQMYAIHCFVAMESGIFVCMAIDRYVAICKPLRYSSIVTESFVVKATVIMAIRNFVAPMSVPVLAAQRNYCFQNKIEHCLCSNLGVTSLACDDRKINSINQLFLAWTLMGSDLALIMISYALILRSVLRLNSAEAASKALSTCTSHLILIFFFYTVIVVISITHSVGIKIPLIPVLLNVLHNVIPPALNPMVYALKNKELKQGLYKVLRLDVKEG
# Outline: as §1
# [8] = molecular target: UniProt Q9EQB5
# UniProt Q9EQB5, sequence (Q9EQB5 as listed by the source): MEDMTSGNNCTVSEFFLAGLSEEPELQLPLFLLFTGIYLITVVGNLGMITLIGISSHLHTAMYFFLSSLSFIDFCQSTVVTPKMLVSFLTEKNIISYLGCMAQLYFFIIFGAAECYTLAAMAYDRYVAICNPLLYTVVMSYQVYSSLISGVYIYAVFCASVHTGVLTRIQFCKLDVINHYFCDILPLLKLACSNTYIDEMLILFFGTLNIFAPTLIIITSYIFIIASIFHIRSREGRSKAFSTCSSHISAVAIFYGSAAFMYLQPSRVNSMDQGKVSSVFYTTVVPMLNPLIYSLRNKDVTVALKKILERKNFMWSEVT
# Outline: as §1
# [9] = molecular target: T8, UniProt Q920P1
# T8 sequence (whole entry): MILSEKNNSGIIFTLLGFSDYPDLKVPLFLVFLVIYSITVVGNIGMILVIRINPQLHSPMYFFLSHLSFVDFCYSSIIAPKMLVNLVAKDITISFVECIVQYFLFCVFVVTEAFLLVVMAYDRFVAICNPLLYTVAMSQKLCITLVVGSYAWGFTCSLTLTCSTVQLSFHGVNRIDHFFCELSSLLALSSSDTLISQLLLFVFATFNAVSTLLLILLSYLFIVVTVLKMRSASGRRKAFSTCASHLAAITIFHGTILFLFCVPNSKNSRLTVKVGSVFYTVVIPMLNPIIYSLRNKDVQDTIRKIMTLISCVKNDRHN
# Outline: as §1
# [10] = molecular target: T9, UniProt Q920P2
# T9 sequence (whole entry): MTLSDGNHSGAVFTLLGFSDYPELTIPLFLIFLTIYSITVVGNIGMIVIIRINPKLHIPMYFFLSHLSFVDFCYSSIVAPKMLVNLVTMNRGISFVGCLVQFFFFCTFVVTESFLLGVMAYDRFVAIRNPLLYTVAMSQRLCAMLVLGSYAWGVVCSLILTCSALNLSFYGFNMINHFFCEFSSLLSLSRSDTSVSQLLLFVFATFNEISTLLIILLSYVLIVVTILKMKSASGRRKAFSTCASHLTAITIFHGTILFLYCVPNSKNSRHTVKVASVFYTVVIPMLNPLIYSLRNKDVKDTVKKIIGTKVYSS
# Outline: as §1
# 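Also: active if original authors judged signal statistically different from baseline.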
Structure (SMILES),odorant receptor agonist call [1],odorant receptor agonist call [2],odorant receptor agonist call [3],odorant receptor agonist call [4],odorant receptor agonist call [5],odorant receptor agonist call [6],odorant receptor agonist call [7],odorant receptor agonist call [8],odorant receptor agonist call [9],odorant receptor agonist call [10]
CCc1ncc(C)nc1CC,inactive,inactive,inactive,inactive,inactive,inactive,,,,
CCCCCC(C)O (stereo not drawn),inactive,inactive,inactive,inactive,inactive,inactive,,,,
C1CCOCC1,inactive,inactive,inactive,inactive,inactive,inactive,,,,
CCC=CCCCCC=O,inactive,inactive,inactive,active,inactive,inactive,,,,
Cc1ccc2c(c1)OCC(=O)CO2,inactive,inactive,inactive,inactive,inactive,inactive,,,,
CCSCC,inactive,inactive,inactive,inactive,inactive,inactive,,,,
CCCCCCCOC(=O)C(C)C,inactive,inactive,inactive,inactive,inactive,inactive,,,,
C=C1C2CCC(C2)C1(C)C (stereo not drawn),inactive,inactive,inactive,inactive,inactive,inactive,,,,
C=C(C)C1CCC(C)C(O)C1 (stereo not drawn),inactive,inactive,inactive,inactive,inactive,inactive,,,,
COC(OC)c1ccccc1,inactive,inactive,inactive,inactive,inactive,inactive,,,,
CC(C)CS,inactive,inactive,inactive,inactive,inactive,inactive,,,,
CCN(CC)CC,inactive,inactive,inactive,inactive,inactive,inactive,,,,
CSSSC,inactive,inactive,inactive,active,inactive,inactive,,,,
CC=CC(=O)C1=C(C)CCCC1(C)C,inactive,inactive,inactive,inactive,inactive,inactive,,,,
Cc1occc1SSc1ccoc1C,inactive,inactive,inactive,inactive,inactive,inactive,,,,
CCCCCCCCCCOC(C)=O,inactive,inactive,inactive,inactive,inactive,inactive,,,,
CCCCCOC(=O)CCC,inactive,inactive,inactive,inactive,inactive,inactive,,,,
OCC=Cc1ccccc1,inactive,inactive,inactive,inactive,inactive,inactive,,,,
C=C(C)C1CC=C(C)CC1 (stereo not drawn),inactive,inactive,inactive,inactive,inactive,inactive,,,,
Cc1ccccc1OC(=O)C(C)C,inactive,inactive,inactive,inactive,inactive,inactive,,,,
C1CCOC1,inactive,inactive,inactive,inactive,inactive,inactive,,,,
CC(=O)OC1(C)CCC23CC1C(C)(C)C2CCC3C (stereo not drawn),active,inactive,inactive,active,inactive,active,,,,
CCCCCCCCC=CC=O,inactive,inactive,inactive,inactive,inactive,inactive,,,,

Structure (SMILES),odorant receptor agonist call [1],odorant receptor agonist call [2],odorant receptor agonist call [3],odorant receptor agonist call [4],odorant receptor agonist call [5],odorant receptor agonist call [6],odorant receptor agonist call [7],odorant receptor agonist call [8],odorant receptor agonist call [9],odorant receptor agonist call [10]
CCC(C)c1nccnc1OC (stereo not drawn),inactive,inactive,inactive,inactive,inactive,inactive,,,,
CCCCCC=CCCC=O,active,inactive,inactive,active,inactive,inactive,,,,
CCC(C)O (stereo not drawn),inactive,inactive,inactive,inactive,inactive,inactive,,,,
C=CC(=C)CCC=C(C)C,inactive,inactive,inactive,inactive,inactive,inactive,,,,
CC(C)=CCCC(C)=CCOC(=O)C(C)C,inactive,inactive,inactive,inactive,inactive,inactive,,,,
Cc1ccc(OC(=O)C(C)C)cc1,inactive,inactive,inactive,inactive,inactive,inactive,,,,
CC1CCC(C(C)C)C(=O)C1 (stereo not drawn),inactive,inactive,inactive,inactive,inactive,inactive,,,,
CCCO,inactive,inactive,inactive,inactive,inactive,inactive,,,,
CC(=O)OCCc1ccccc1,inactive,inactive,inactive,inactive,inactive,inactive,,,,
CCCCCCCCCC=CC=O,inactive,inactive,inactive,inactive,inactive,inactive,,,,
CC(C)CCN,inactive,inactive,inactive,inactive,inactive,inactive,,,,
Cc1c(C)c(C)c(C=O)c(C)c1C,inactive,inactive,inactive,inactive,inactive,inactive,,,,
COc1cnccn1,inactive,inactive,inactive,inactive,inactive,inactive,,,,
CSSCc1ccco1,inactive,inactive,inactive,inactive,inactive,inactive,,,,
O=C([O-])CCC(=O)[O-].[H+].[H+],,,,,,,inactive,,,
O=C(OCc1ccccc1)c1ccccc1O,inactive,inactive,inactive,inactive,inactive,inactive,,,,
CCCCCCCCCCC(=O)O,,,,,,,inactive,,,
CNc1ccccc1C(=O)OC,inactive,inactive,inactive,inactive,inactive,inactive,,,,
CC(=O)C=CC1=C(C)CCCC1(C)C,inactive,inactive,inactive,inactive,inactive,inactive,,,,
O=C(O)CCCCCCCCC(=O)O,inactive,inactive,inactive,inactive,inactive,inactive,inactive,,,
CCSSCC,inactive,inactive,inactive,inactive,inactive,inactive,,,,
CC1CCCCCCCCCCCCC(=O)C1 (stereo not drawn),,,,,,,,inactive,,
COc1cc(C=O)cc(OC)c1O,,,,,,,,,inactive,inactive
